What was measured:
GANAB = target: T1, GANAB (Homo sapiens, UniProt Q14697); assay: Competitive ABPP against probe 13 in fibroblast lysates, pH 7; assay type: biochemical; settings: pH 7, preincubation 15, 30 or 60 min
T1 sequence (Q14697 29-944): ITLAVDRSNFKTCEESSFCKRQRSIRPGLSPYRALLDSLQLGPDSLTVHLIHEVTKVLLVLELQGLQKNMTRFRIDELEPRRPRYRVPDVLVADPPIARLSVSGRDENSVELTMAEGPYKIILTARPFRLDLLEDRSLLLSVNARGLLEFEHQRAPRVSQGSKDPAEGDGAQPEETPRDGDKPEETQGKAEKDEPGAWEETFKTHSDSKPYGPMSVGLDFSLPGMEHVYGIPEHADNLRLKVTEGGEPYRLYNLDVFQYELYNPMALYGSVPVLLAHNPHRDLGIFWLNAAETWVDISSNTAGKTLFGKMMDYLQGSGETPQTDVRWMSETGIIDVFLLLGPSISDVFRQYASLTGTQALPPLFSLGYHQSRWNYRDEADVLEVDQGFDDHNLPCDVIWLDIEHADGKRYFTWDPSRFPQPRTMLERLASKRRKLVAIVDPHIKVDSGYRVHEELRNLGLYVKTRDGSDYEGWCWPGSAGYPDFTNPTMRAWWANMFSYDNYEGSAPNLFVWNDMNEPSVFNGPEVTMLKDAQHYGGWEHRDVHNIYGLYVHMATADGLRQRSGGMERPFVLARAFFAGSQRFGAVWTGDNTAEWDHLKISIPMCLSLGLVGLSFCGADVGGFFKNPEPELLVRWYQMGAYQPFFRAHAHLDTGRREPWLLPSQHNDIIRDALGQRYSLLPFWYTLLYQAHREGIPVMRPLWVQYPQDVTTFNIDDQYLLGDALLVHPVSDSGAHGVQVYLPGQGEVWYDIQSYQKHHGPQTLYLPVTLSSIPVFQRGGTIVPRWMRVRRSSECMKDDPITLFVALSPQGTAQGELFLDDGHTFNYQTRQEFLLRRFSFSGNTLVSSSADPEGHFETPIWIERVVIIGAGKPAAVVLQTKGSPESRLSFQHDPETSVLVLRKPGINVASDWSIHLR
T1 sequence (P14314 15-528 partner): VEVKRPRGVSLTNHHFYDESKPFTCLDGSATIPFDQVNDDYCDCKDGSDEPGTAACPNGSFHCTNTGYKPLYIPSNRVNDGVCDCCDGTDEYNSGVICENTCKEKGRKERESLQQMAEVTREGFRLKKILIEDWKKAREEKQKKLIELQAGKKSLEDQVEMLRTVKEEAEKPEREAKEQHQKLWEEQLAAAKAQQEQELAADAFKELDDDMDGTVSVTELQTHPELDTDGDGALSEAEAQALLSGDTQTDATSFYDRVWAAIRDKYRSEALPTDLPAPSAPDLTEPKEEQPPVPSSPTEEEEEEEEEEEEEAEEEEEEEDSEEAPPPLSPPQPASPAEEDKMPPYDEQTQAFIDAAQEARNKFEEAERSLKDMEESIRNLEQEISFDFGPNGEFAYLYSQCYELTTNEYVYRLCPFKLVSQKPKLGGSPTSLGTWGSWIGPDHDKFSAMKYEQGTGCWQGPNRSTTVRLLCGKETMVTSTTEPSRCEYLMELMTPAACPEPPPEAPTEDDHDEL
Summary of the method: (§1)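 Human normal dermal fibroblast homogenate (17.6 μg total protein) in 150 mM McIlvaine buffer for 5 min on ice, at pH 4 for GAA and pH 7 for GANAB. Exposed to test compound for 15, 30 or 60 min at 37 °C, then labeled with Cy5 aziridine probe 13 for 30 min at 37 °C. Denatured at 98 °C, 10% SDS–PAGE, Cy5 in-gel fluorescence scan.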

GAA [1] = target: GAA (Mus musculus, UniProt P70699); assay: Competitive ABPP against probe 13 in mouse gastrointestinal lysate; assay type: biochemical; settings: mouse intestine lysate, 1 h at 37 °C
Chain of GAA (Mus musculus, UniProt P70699) (P70699 70-953): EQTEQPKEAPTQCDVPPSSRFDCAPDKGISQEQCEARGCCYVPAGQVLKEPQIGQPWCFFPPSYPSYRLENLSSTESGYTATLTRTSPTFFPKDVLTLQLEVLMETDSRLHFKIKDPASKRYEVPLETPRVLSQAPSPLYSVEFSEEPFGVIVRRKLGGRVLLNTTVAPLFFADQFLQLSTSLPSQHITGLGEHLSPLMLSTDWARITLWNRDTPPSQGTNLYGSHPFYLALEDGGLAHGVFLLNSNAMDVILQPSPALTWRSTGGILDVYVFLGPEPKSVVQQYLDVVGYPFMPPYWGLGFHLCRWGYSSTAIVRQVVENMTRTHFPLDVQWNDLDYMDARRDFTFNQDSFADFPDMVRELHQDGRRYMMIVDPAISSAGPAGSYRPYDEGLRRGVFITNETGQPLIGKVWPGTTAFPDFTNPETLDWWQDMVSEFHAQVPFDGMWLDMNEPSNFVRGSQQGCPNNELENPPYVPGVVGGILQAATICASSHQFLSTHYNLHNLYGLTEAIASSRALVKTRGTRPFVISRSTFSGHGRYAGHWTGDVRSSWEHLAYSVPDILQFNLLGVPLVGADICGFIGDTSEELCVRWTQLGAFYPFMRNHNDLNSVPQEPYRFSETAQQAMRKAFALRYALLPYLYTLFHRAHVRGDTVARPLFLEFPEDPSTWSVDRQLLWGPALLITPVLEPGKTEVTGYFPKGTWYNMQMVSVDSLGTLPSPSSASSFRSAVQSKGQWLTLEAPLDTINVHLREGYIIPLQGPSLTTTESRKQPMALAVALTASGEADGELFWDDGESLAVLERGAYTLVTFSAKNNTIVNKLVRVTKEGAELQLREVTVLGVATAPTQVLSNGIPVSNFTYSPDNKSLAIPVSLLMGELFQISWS
Summary of the method: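 Mixed mouse duodenum, jejunum and ileum homogenates were made in 25 mM potassium phosphate pH 6.5 with protease inhibitors (40 μg protein). Held 5 min on ice in McIlvaine buffer pH 4 or 7. Incubated 1 h at 37 °C with test compound (final 150 to 0.005 μM, plus 0), then probe 13 for 30 min at 37 °C. Boiled in Laemmli buffer, 10% SDS–PAGE, Cy5 fluorescence scan.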

GAA [2] = target: GAA (Homo sapiens, UniProt P10253); assay: Competitive ABPP against probe 13 in fibroblast lysates, pH 4; assay type: biochemical; settings: pH 4, preincubation 15, 30 or 60 min
Summary of the method: as §1

[3] = Solvolytic stability in McIlvaine buffer pH 4.0 by NMR; assay type: physicochemical; settings: McIlvaine buffer pH 4.0, room temperature, 24 h, 1H NMR
human α-glucosidase GAA = human α-glucosidase GAA (Homo sapiens, UniProt P10253); assay: In vitro apparent IC50, recombinant GAA; assay type: biochemical
Summary of the method: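 The enzyme source was GBA2-overexpressing HEK293T lysate or recombinant human GAA. It was preincubated 30 min at 37 °C with a range of test compound concentrations, then transferred into 4-MU glucoside substrate mixture to measure residual activity. Quenched with 1 M NaOH–glycine pH 10.3; 4-MU fluorescence at λex 366/λem 445 nm. Apparent IC50 is the mean of three technical replicates.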

O=S1(=O)O[C@@H]2[C@H](O)[C@@H](O)[C@H](O)[C@@H](CO)[C@@H]2O1 [Compound 5, 1,6-epi-cyclophellitol cyclosulfate]
inhibition of probe 13 labeling of GANAB (GANAB): time dependent inhibition | inhibition of probe 13 labeling of GAA (GAA [1]): inhibited | inhibition of probe 13 labeling of GAA (GAA [2]): time dependent inhibition | solvolytic stability (spontaneous hydrolysis) [3]: no spontaneous hydrolysis | IC50 (human α-glucosidase GAA): 82 ± 1 nM

From publication PMC5532717 (ACS Central Science, 2017)
